High-throughput results as filed in PubChem BioAssay.
MT1-MMP act inh: blockers of MT1-MMP proenzyme processing, primary screen, HT1080 RFP-PRO-GFP cells, GFP/RFP fluorescence | GFP/RFP ratio fluorescence, overnight; percent of plate control window, DMSO zero | GFP/RFP ratio change, % at 20 µM | 360,000 tested, 0.061% active;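 active = GFP/RFP ratio change of at least 30% with cell ATP level not reduced by more than half and red fluorescence within 50% of control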
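Assay system: RFP-PRO-GFP reporter HT1080 cells; read-out basis: GFP/RFP fluorescence ratio; benchmarks: DMSO wells and RFP-L50D-GFP cells; doses: 20 µM single dose, 1% DMSO; schedule: overnight cell settling, then overnight compound exposure, 37 °C, 5% CO2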
DDE Tn7 FP inh: inhibitors of Tn7 peptide binding to fibrin DD(E), primary screen, biochemical, fluorescence polarization, human fibrin, Tn7 probe | Fibrinogen beta chain (Homo sapiens), P02675 | FP displacement of FITC-Tn7 peptide from fibrin DD(E); 0% = median of compound wells per plate | 370,000 tested, 0.13% active | inhibition, % at 8.3 µM | AID 720508, 2013;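 active = inhibition above the mean of compounds falling within the control limits plus 3 SD of them, cut at about 14% in these data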;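 note: 0% = plate median of compound wells and 100% = 10 µM Aha-Tn7 peptide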
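Test system: human clot-derived fibrin DD(E) complex / Quantity: 2 µM final DD(E) protein / Incubation: 10 min plus 3 h, room temperature / Measured by: fluorescence polarization / Benchmarks: high control of 10 µM Aha-Tn7 peptide / Replicates: singlicate testing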
ADAM17 inh: ADAM17 inhibitors, primary screen, biochemical, QFRET | Disintegrin and metalloproteinase domain-containing protein 17 (Homo sapiens), P78536 | recombinant ADAM17, EDANS/DABCYL FRET peptide cleavage | inhibition, % at 6.95 µM | 370,000 tested, 0.83% active | AID 720648, 2013;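 active = inhibition above the mean of compounds lying between control limits plus 3 SD, set per campaign, cut at about 8.5% in these data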;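 note: 0% = DMSO-only wells as the low control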
ADAM10 inh: human ADAM10 inhibitors, primary screen, biochemical, QFRET, HTS; recombinant ADAM10, EDANS/DABCYL FRET peptide cleavage, 3 h; inhibition, % at 7 µM; 370,000 tested, 0.62% active; AID 720582, 2013;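 active = inhibition above a per-campaign cutoff equal to the mean of compounds falling between control-based bounds plus 3 SD, cut at about 20% in these data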;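 note: 0% = DMSO wells while the 100% control is not disclosed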
Target sequence (O14672 214-748 limits assumed): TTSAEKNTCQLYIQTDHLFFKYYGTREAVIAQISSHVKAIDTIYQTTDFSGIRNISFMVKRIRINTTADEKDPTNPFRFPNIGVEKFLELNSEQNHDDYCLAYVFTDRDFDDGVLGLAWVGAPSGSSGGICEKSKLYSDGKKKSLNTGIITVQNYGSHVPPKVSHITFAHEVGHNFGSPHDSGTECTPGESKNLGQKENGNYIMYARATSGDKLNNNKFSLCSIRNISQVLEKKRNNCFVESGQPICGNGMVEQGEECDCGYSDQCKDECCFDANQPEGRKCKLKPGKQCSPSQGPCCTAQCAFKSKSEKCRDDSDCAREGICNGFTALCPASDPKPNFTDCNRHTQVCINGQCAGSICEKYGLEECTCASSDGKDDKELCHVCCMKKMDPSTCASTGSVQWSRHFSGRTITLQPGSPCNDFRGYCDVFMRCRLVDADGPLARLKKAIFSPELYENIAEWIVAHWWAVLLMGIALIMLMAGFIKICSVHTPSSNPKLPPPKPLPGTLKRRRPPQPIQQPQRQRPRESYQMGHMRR
Tn6 DDE FP: inhibitors of Tn6 peptide binding to fibrin DD(E), primary screen, biochemical, fluorescence polarization, human fibrin, Tn6 probe. Fibrinogen beta chain (Homo sapiens), P02675. Fibrin DD(E) TRITC-Tn6 fluorescence polarization displacement. inhibition, % at 8.3 µM. 370,000 tested, 0.21% active;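 active = inhibition above a per-campaign cutoff: mean of compounds within control limits plus 3 SD, cut at about 15% in these data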;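 note: 0% = median of all compound wells on the plate and 100% = blocking peptide control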
ADAM10 ctr: ADAM10 inhibitors, counter-screen for ADAM17 exosite inhibitor project, biochemical, FRET, human ADAM10 | shares compounds with ADAM17 inh | 2,900 tested, 47% active | inhibition, % at 6.95 µM | AID 743256, 2014 | recombinant ADAM10, EDANS/DABCYL FRET peptide cleavage, 3 h;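 active = mean inhibition over the triplicate runs exceeds the activity threshold set in the earlier primary screen, cut at about 20% in these data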;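 note: 0% = DMSO wells and 100% = marimastat wells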
ADAM17 confirm: ADAM17 inhibitors, hit retest, confirmation, biochemical, QFRET peptide cleavage; 2,900 tested, 65% active; recombinant ADAM17, EDANS/DABCYL QFRET peptide cleavage; inhibition, % at 6.95 µM; shares compounds with ADAM17 inh; AID 743257, 2014;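 active = mean inhibition across replicates above the hit cutoff set in the primary screen, cut at about 8.5% in these data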;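 note: 0% = DMSO wells and 100% = marimastat wells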
* marks the source's active call; other numbers are inactive results; nt = no result shown. Sampled rows, rich in hits. Any-hit rate of the full collection: about 1.6%.

SMILES	MT1-MMP act inh	DDE Tn7 FP inh	ADAM17 inh	ADAM10 inh	Tn6 DDE FP	ADAM10 ctr	ADAM17 confirm
NC(CSC1(c2cccc3ccccc23)c2ccccc2-c2ccccc21)C(=O)O (configuration not stated)	1	-4	10*	-7	-1	13	10*
COc1ccc(C2C(C#N)=C(N)Nc3onc(C(C)(C)C)c32)c(OC)c1 (configuration not stated)	-3	-11	8.7*	8	0	7	7
CCc1c(-c2cccc(F)c2)ncn1CCc1ccccc1OC	nt	-3	2	17	-3	nt	nt
COCc1ccc(C(=O)Nc2cccc(S(=O)(=O)N(C)c3ccccc3)c2)cc1	-3	11	3	7	-2	nt	nt
CCCCCCCCN1C(=O)[C@@H](CC(=O)NCCCCc2ccccc2)C[C@@]2(C(=O)OC)C1=C[C@H](C(C)(C)C)O[C@@H]2C	nt	-2	-4	-3	5	nt	nt
CC(C)Oc1ccc(C(=O)Nc2cccc(S(=O)(=O)N3CCCC3)c2)cc1	4	4	9.0*	13	0	6	2
Cc1cccc(C)c1OCC(=O)Nc1oc(-c2ccccc2)c(-c2ccccc2)c1C#N	-14	1	1	-3	-4	nt	nt
Cc1ccc(S(=O)(=O)N2CCCCC2)cc1NC(=O)CNc1ccc(C(F)(F)F)cc1	-2	-6	9.4*	17	-6	17	11*
Cc1cc(O)ccc1Nc1cc(-c2cccc(N(C)C)c2)ncn1	3	2	-4	-2	-1	nt	nt
COc1ccc(S(=O)(=O)NN(C)c2ncc(C(F)(F)F)cc2Cl)cc1	-4	1	9.4*	-8	0	7	6
O=C(NC(CSCc1ccccc1)C(=O)N/N=C/c1ccc(O)cc1O)c1ccc([N+](=O)[O-])cc1 (configuration not stated)	-2	0	14*	11	-11	19	17*
COc1ccc(C(C)(O)c2nc(-c3ccc4ccccc4c3)cs2)cc1 (configuration not stated)	-1	4	8.8*	15	-6	7	6
CCCCC(=O)N(C)c1c(CC)nc2c(OCC3CCCCC3)cccn12	-22	-10	9.7*	5	0	0	3
COc1ccccc1NS(=O)(=O)c1ccc(Cl)c(NC(=S)NC(=O)C2CCCC2)c1	2	4	9.9*	13	2	38*	17*
O=C(NNC(=O)c1csc(-c2ccccc2)n1)c1ccccc1	5	7	8.8*	11	4	-10	-4
COC(=O)C1CN(Cc2ccccc2)CCS(=O)(=O)N1Cc1ccccc1 (configuration not stated)	nt	-3	0	6	-4	nt	nt
CSCSC1=C(C#N)C(c2ccccc2Cl)C(C(C)=O)=C(C)N1 (configuration not stated)	-22	1	15*	4	1	10	9.3*
FC(F)(F)c1cnc(NNC(=S)Nc2ccccc2Cl)c(Cl)c1	-5	4	6	17	-19	nt	nt
CC1(C)C=C2C(N(CC3CC3)C(=N)N2C(=O)OCc2ccccc2)n2c(=O)n(-c3ccccc3)c(=O)n21 (configuration not stated)	nt	-8	-5	-20	5	nt	nt
COc1ccc(NC(=O)c2cccc(N3C(=O)C4C5CCC(C5)C4C3=O)c2)cc1 (configuration not stated)	0	1	11*	2	1	12	8
O=C1N[C@@H](Cc2c[nH]c3ccccc23)COC(=O)[C@H](Cc2ccc(F)cc2)C/C=C\C[C@@H]1CC(=O)N(CCO)Cc1ccccc1	16	-3	4	10	-5	nt	nt
O=C(NCC(c1ccccc1)c1ccccc1)[C@H](Cc1c[nH]c2ccccc12)NC1(C(=O)NC2CCCCC2)CCCC1	nt	-7	-3	2	3	nt	nt
N#CC(c1ccc(Cl)cc1)c1nc2ccccc2nc1C(F)(F)F (configuration not stated)	-2	3	4	8	1	nt	nt
Cc1ccc(S(=O)(=O)N/N=C/c2cccc3nccnc23)cc1	-8	-6	8.8*	6	-3	18	8
CC(CCc1ccccc1)NC(=O)C(Cc1ccccc1)NS(=O)(=O)c1cccs1 (configuration not stated)	-2	0	9.8*	3	5	21*	9.3*
SMILES	MT1-MMP act inh	DDE Tn7 FP inh	ADAM17 inh	ADAM10 inh	Tn6 DDE FP	ADAM10 ctr	ADAM17 confirm
COc1cc(/C=c2\s/c(=C(/C#N)C(=O)N3CCCC3)n(-c3ccccc3)c2=O)ccc1O	17	-8	-2	0	-4	nt	nt
CC1CCc2c(C(=O)Oc3cccc(-n4cnnn4)c3)csc2C1 (configuration not stated)	-7	9	8.8*	19	3	15	11*
Cc1cc(C)cc(C(=O)N(C)C2CCCN(Cc3ccccc3F)C2)c1 (configuration not stated)	1	-5	0	16	-2	nt	nt
Oc1c(C(c2ccccn2)N2CCCCC2)cc(Cl)c2cccnc12 (configuration not stated)	-9	1	26*	10	4	9	27*
Brc1ccc(C2=Nn3c(nnc3-c3cccnc3)SC2)s1	1	nt	nt	nt	nt	nt	nt
CCC(=O)c1ccc(OCC(=O)OCC(=O)NC2CCCCCCC2)cc1	1	0	9.5*	1	-5	9	8.8*
COc1ccc(CCN(Cc2cccs2)S(=O)(=O)c2ccc(F)cc2)cc1OC	nt	0	15*	19	3	10	7
CCOc1cccc(OCCOc2ccc(C(=O)c3ccccc3)cc2)c1	3	1	10*	10	-3	20	14*
